Measured values collected from several papers.
Protocols differ between the studies behind these lines.
Target: Casein kinase I isoform gamma-3 (CSNK1G3, Homo sapiens, UniProt Q9Y6M4)

assay | conditions | quantity | value | SMILES
binding, competition with immobilised ligand | 0.5 µM | remaining binding | 85% | CCCCC(=O)Nc1ccc(-c2ccc3ncn(CCC)c(=O)c3c2)cn1
enzyme activity, inhibitor | 0.1 µM | inhibition | -4.11% | Cc1cc(O)c(-c2ccc([C@@H](C)CN(C)C)cc2)c2c1[nH]c(=O)c1sccc12
binding | 1 µM | remaining binding | 100% | Cc1ccc(NC(=O)c2ccnc(C(F)(F)F)c2)cc1-c1cc(OCCO)nc(N2CCOCC2)c1
thermal stability, DSF | 30 µM | ΔTm | 3.3 °C | N#Cc1ccc2nc(Nc3ccc(N4CCOCC4)c(Cl)c3)[nH]c2c1
enzyme activity, inhibitor | 1 µM | inhibition | 0% | C=CC(=O)N1CCC([C@@H]2CCNc3c(C(N)=O)c(-c4ccc(Oc5ccccc5)cc4)nn32)CC1
cell-free assay | 0.1 µM | remaining signal | 100% | C1=C/COCc2cc(ccc2OCCN2CCCC2)Nc2nccc(n2)-c2cccc(c2)COC/1
enzyme activity, inhibitor | 1 µM | inhibition | 0% | CO[C@@H]1[C@H](N(C)C(=O)c2ccccc2)C[C@H]2O[C@]1(C)n1c3ccccc3c3c4c(c5c6ccccc6n2c5c31)C(=O)NC4
binding | 1 µM | remaining binding | 100% | COc1ccc2[nH]c3c4[nH]c5ccc(OC)cc5c4c4c(c3c2c1)C(=O)NC4=O
